Reference: article PMC6347502 (Photochemistry and photobiology, 2018)
“And” between values parts separate entries of the source, which are not always exact repeats. Identical values can stand only once. Like-named read-outs stand apart in the source and are kept apart here.

What was measured:
[1] = cited from earlier work
[2] = aerated MeCN; cited from earlier work
[3] = system: HL-60 human promyelocytic leukemia cells; experiment: Cytotoxicity and photocytotoxicity, resazurin cell viability, leukemia cells; format: cell-based
Method in brief: (§1)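 HL-60 cells (suspension, RPMI 1640 + 20% FBS) or SK-MEL-28 cells (adherent, EMEM + 10% FBS) were used in log phase at ≥93% viability and equilibrated for 3 h. Chloride salts were diluted in DPBS (1 nM–300 µM; DMSO <0.1%) and incubated 16 h at 37 °C, 5% CO₂. Cells were then kept dark or given 100 J cm⁻² of visible light (400–700 nm, 44 mW cm⁻²) or red LED light (625 nm, 52.5 mW cm⁻²). After 48 h, resazurin was added for 3 h; fluorescence ex 530/em 620 nm. Triplicate. EC50 from sigmoidal dose–response fit; PI = dark/light EC50.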

[4] = Nanosecond transient absorption lifetime; format: physicochemical; conditions: degassed MeCN
Method in brief: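 Nanosecond laser flash photolysis on MeCN solutions argon-purged for 45 min. Excitation was 355 nm from a Nd:YAG third harmonic (4.1 ns pulse, 1 Hz). Transient difference absorption spectra were recorded and lifetimes taken from signal decays.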

pUC19 plasmid DNA = experiment: DNA photocleavage, plasmid gel mobility shift assay; format: biochemical; conditions: pUC19 20 μM NPs, visible light 14 J cm^−2
[5] = Steady-state and time-resolved emission; format: physicochemical
Method in brief: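 PF₆⁻ salts, 5–20 µM, in MeCN argon-sparged in a long-stem cuvette, or as 4:1 EtOH:MeOH glass frozen in liquid N₂ (77 K). Quantum yields from corrected steady-state spectra relative to [Ru(bpy)₃](PF₆)₂ (0.095 deaerated MeCN at 298 K; 0.38 at 77 K). Lifetimes measured with nitrogen/dye laser excitation at 457 nm, monitored at emission maximum, stroboscopic detection.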

[6] = UV-vis absorption, molar extinction coefficient at 625 nm; format: physicochemical
Method in brief: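 PF₆⁻ salts in spectroscopic-grade MeCN. ε was taken from the slope of absorbance versus concentration over five concentrations, measured in duplicate.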

[7] = Singlet oxygen sensitization quantum yield; format: physicochemical
[8] = system: SK-MEL-28 malignant melanoma cells; experiment: Cytotoxicity and photocytotoxicity, resazurin cell viability, melanoma cells; format: cell-based, human
Method in brief: as §1

SMILES | Φem reference value ([1]; 77 K in frozen 4:1 v/v EtOH:MeOH) | Φem reference value ([1]; 298 K in aerated MeCN) | Φem reference value ([1]; 298 K in deaerated MeCN) | emission lifetime [1] | ΦΔ of standard [2] | PI red light, HL60 ([3]; ratio of dark to red-light (625 nm) EC50, HL60) | PI visible light, HL60 ([3]; ratio of dark to visible-light EC50, HL60) | τTA, lifetime of nonemissive 3IL state [4] | MC:NP ratio for complete photocleavage (conversion of Form I to Form II DNA) (pUC19 plasmid DNA) | τem 77 K ([5]; 77 K, EtOH:MeOH (4:1) glass) | Φ (emission quantum yield) 77 K ([5]; 77 K, EtOH:MeOH (4:1) glass, PF6 salt) | τem 298 K ([5]; 298 K, argon-purged MeCN) | Φ (emission quantum yield) 298 K ([5]; 298 K, argon-purged MeCN, PF6 salt) | molar absorptivity at 625 nm (ε625 nm) [6] | ΦΔ (singlet oxygen quantum yield) 298 K ([7]; air-saturated MeCN at 298 K, relative to [Ru(bpy)3](PF6)2) | 1O2 quantum yield (ΦΔ) ([7]; air-saturated MeCN, room temperature) | PI red light, SKMEL28 ([8]; ratio of dark to red-light (625 nm) EC50, SKMEL28) | PI (phototherapeutic index) visible light, SKMEL28 ([8]; ratio of dark to visible-light EC50, SKMEL28) | EC50 ([8]; read-out: EC50 dark, SKMEL28, SKMEL28, dark)
F[P-](F)(F)(F)(F)F.F[P-](F)(F)(F)(F)F.[Ru+2].c1ccc(-c2ccccn2)nc1.c1ccc(-c2ccccn2)nc1.c1ccc(-c2ccccn2)nc1 [[Ru(bpy)3](PF6)2] | 0.38 | 0.012 | 0.095 | 0.9 μs | 0.56 | – | – | – | – | – | – | – | – | – | – | – | – | – | –
F[P-](F)(F)(F)(F)F.F[P-](F)(F)(F)(F)F.[Ru+2].c1ccc(-c2ccccn2)nc1.c1ccc(-c2ccccn2)nc1.c1csc(-c2ccc(-c3cc4cccnc4c4ncccc34)s2)c1 [Compound 2, Ru(bpy)2(phen-2T)PF6] | – | – | – | – | – | 19 | 835 | 43 μs | 1 | 6,600 ns | 0.14 | 1,030 ns | 0.0092 | < 100 M⁻¹ cm⁻¹ | 0.78 | 74–78% and 78% and 74% | 2 | 150 | 32 ± 1 µM
